Test results: ChEMBL document CHEMBL1139324, “Chemical modification and biological evaluation of new semisynthetic derivatives of 28,29-Didehydronystatin A1 (S44HP), a genetically engineered antifungal polyene macrolide antibiotic” (J Med Chem, 2009)
Converted amounts (≈) assume the structure as drawn.

Assays:
[1] = Toxicity against human erythrocytes assessed as hemolytic activity at 5 ug/ml; format: cell-based, Erythrocyte; settings: read-out: Activity
Outline: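 Lysis of erythrocytes in defibrinated human blood was measured under buffered conditions with compound at 5 µg/mL. Percent hemolysis is the mean of blood samples from two donors.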

[2] = system: Vanrija humicola; test: Antifungal activity against Cryptococcus humicolus ATCC 9949 after 48 hrs by broth microdilution method; format: functional; settings: ATCC 9949, 48 h
Outline: (§1)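 Yeast susceptibility by broth microdilution per NCCLS M27-A in 96-well plates. MIC is the lowest concentration inhibiting growth. Where repeat runs fully coincided, a single value is reported.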

[3] = system: Candida albicans; test: Antifungal activity against Candida albicans ATCC 14053 after 48 hrs by broth microdilution method; format: functional; settings: ATCC 14053, 48 h; outline: as §1
[4] = system: Aspergillus niger; test: Antifungal activity against Aspergillus niger ATCC 16404 after 48 hrs by broth microdilution method; format: functional; settings: ATCC 16404, 48 h
Outline: (§2)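 Susceptibility of filamentous fungi (molds) by broth microdilution per NCCLS M38-A in 96-well microplates. The MIC is read as the lowest inhibitory concentration. It is given as one number when replicate data fully agreed.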

[5] = system: Fusarium oxysporum; test: Antifungal activity against Fusarium oxysporum VKM F-140 after 48 hrs by broth microdilution method; format: functional; outline: as §2

| Structure (SMILES) | hemolysis at 5 ug/ml [1] [%] | MIC [2] [µg/mL] | MIC [3] [µg/mL] | MIC [4] [µg/mL] | MIC [5] [µg/mL] |
| --- | --- | --- | --- | --- | --- |
| COC(=O)[C@H](CO)NC(=O)[C@H]1[C@@H]2C[C@@H](O[C@H]3O[C@@H](C)[C@H](O)[C@@H](N)[C@H]3O)/C=C/C=C/C=C/C=C/C=C/C=C/C=C/[C@H](C)[C@@H](O)[C@@H](C)[C@H](C)OC(=O)C[C@H](O)C[C@H](O)C[C@H](O)CC[C@@H](O)[C@H](O)C[C@](O)(C[C@@H]1O)O2 | 14 | 2 (≈ 1.95 µM) | 2 (≈ 1.95 µM) | 2 (≈ 1.95 µM) | 4 (≈ 3.9 µM) |
| CNC(=O)[C@H]1[C@@H]2C[C@@H](O[C@H]3O[C@@H](C)[C@H](O)[C@@H](N)[C@H]3O)/C=C/C=C/C=C/C=C/C=C/C=C/C=C/[C@H](C)[C@@H](O)[C@@H](C)[C@H](C)OC(=O)C[C@H](O)C[C@H](O)C[C@H](O)CC[C@@H](O)[C@H](O)C[C@](O)(C[C@@H]1O)O2 | 5 | 1 (≈ 1.07 µM) | 2 (≈ 2.13 µM) | 2 (≈ 2.13 µM) | 8 (≈ 8.54 µM) |
| C[C@@H]1[C@H](O)[C@@H](C)/C=C/C=C/C=C/C=C/C=C/C=C/C=C/[C@H](O[C@H]2O[C@@H](C)[C@H](O)[C@@H](N)[C@H]2O)C[C@@H]2O[C@](O)(C[C@@H](O)[C@H](O)CC[C@@H](O)C[C@@H](O)C[C@@H](O)CC(=O)O[C@H]1C)C[C@H](O)[C@H]2C(N)=O | 8 | 2 (≈ 2.17 µM) | 2 (≈ 2.17 µM) | 4 (≈ 4.33 µM) | 4 (≈ 4.33 µM) |
| COC(=O)C(CO)NC(=O)[C@H]1[C@@H]2C[C@@H](O[C@H]3O[C@@H](C)[C@H](O)[C@@H](N)[C@H]3O)/C=C/C=C/C=C/C=C/C=C/C=C/C=C/[C@H](C)[C@@H](O)[C@@H](C)[C@H](C)OC(=O)C[C@H](O)C[C@H](O)C[C@H](O)CC[C@@H](O)[C@H](O)C[C@](O)(C[C@@H]1O)O2 (some centres not stated) | 4 | 2 (≈ 1.95 µM) | 2 (≈ 1.95 µM) | 4 (≈ 3.9 µM) | 4 (≈ 3.9 µM) |
| C[C@@H]1[C@H](O)[C@@H](C)/C=C/C=C/C=C/C=C/C=C/C=C/C=C/[C@H](O[C@H]2O[C@@H](C)[C@H](O)[C@@H](N)[C@H]2O)C[C@@H]2O[C@](O)(C[C@@H](O)[C@H](O)CC[C@@H](O)C[C@@H](O)C[C@@H](O)CC(=O)O[C@H]1C)C[C@H](O)[C@H]2C(=O)N[C@H]1[C@H](O)[C@@H](O)[C@H](CO)O[C@H]1O | 3 | 1 (≈ 0.921 µM) | 1 (≈ 0.921 µM) | 2 (≈ 1.84 µM) | 8 (≈ 7.37 µM) |
| COC(=O)[C@@H](NC(=O)[C@H]1[C@@H]2C[C@@H](O[C@H]3O[C@@H](C)[C@H](O)[C@@H](N)[C@H]3O)/C=C/C=C/C=C/C=C/C=C/C=C/C=C/[C@H](C)[C@@H](O)[C@@H](C)[C@H](C)OC(=O)C[C@H](O)C[C@H](O)C[C@H](O)CC[C@@H](O)[C@H](O)C[C@](O)(C[C@@H]1O)O2)C(C)C | – | 2 (≈ 1.93 µM) | 2 (≈ 1.93 µM) | 4 (≈ 3.86 µM) | 8 (≈ 7.71 µM) |
| C[C@@H]1[C@H](O)[C@@H](C)/C=C/C=C/C=C/C=C/C=C/C=C/C=C/[C@H](O[C@H]2O[C@@H](C)[C@H](O)[C@@H](N)[C@H]2O)C[C@@H]2O[C@](O)(C[C@@H](O)[C@H](O)CC[C@@H](O)C[C@@H](O)C[C@@H](O)CC(=O)O[C@H]1C)C[C@H](O)[C@H]2C(=O)NCCO | 3 | 4 (≈ 4.14 µM) | 2 (≈ 2.07 µM) | 4 (≈ 4.14 µM) | 4 (≈ 4.14 µM) |
| C[C@@H]1[C@H](O)[C@@H](C)/C=C/C=C/C=C/C=C/C=C/C=C/C=C/[C@H](O[C@H]2O[C@@H](C)[C@H](O)[C@@H](NC[C@]3(O)OC[C@@H](O)[C@@H](O)[C@@H]3O)[C@H]2O)C[C@@H]2O[C@](O)(C[C@@H](O)[C@H](O)CC[C@@H](O)C[C@@H](O)C[C@@H](O)CC(=O)O[C@H]1C)C[C@H](O)[C@H]2C(=O)O | 5 | 1 (≈ 0.921 µM) | 1 (≈ 0.921 µM) | 2 (≈ 1.84 µM) | 8 (≈ 7.36 µM) |
| C[C@@H]1[C@H](O)[C@@H](C)/C=C/C=C/C=C/C=C/C=C/C=C/C=C/[C@H](O[C@H]2O[C@@H](C)[C@H](O)[C@@H](NC[C@]3(O)OC[C@@H](O)[C@H](O)[C@@H]3O)[C@H]2O)C[C@@H]2O[C@](O)(C[C@@H](O)[C@H](O)CC[C@@H](O)C[C@@H](O)C[C@@H](O)CC(=O)O[C@H]1C)C[C@H](O)[C@H]2C(=O)O | 8 | 1 (≈ 0.921 µM) | 1 (≈ 0.921 µM) | 2 (≈ 1.84 µM) | 8 (≈ 7.36 µM) |
| C[C@@H]1[C@H](O)[C@@H](C)/C=C/C=C/C=C/C=C/C=C/C=C/C=C/[C@H](O[C@H]2O[C@@H](C)[C@H](O)[C@@H](N)[C@H]2O)C[C@@H]2O[C@](O)(C[C@@H](O)[C@H](O)CC[C@@H](O)C[C@@H](O)C[C@@H](O)CC(=O)O[C@H]1C)C[C@H](O)[C@H]2C(=O)NC(C)(CO)CO | – | 4 (≈ 3.96 µM) | 4 (≈ 3.96 µM) | 4 (≈ 3.96 µM) | 16 (≈ 15.8 µM) |
| C[C@@H]1[C@H](O)[C@@H](C)/C=C/C=C/C=C/C=C/C=C/C=C/C=C/[C@H](O[C@H]2O[C@@H](C)[C@H](O)[C@@H](N)[C@H]2O)C[C@@H]2O[C@](O)(C[C@@H](O)[C@H](O)CC[C@@H](O)C[C@@H](O)C[C@@H](O)CC(=O)O[C@H]1C)C[C@H](O)[C@H]2C(=O)NC1C2CC3CC(C2)CC1C3 (some centres not stated) | – | 4 (≈ 3.78 µM) | 4 (≈ 3.78 µM) | 4 (≈ 3.78 µM) | 8 (≈ 7.57 µM) |
| COC(=O)[C@H](C)NC(=O)[C@H]1[C@@H]2C[C@@H](O[C@H]3O[C@@H](C)[C@H](O)[C@@H](N)[C@H]3O)/C=C/C=C/C=C/C=C/C=C/C=C/C=C/[C@H](C)[C@@H](O)[C@@H](C)[C@H](C)OC(=O)C[C@H](O)C[C@H](O)C[C@H](O)CC[C@@H](O)[C@H](O)C[C@](O)(C[C@@H]1O)O2 | – | 2 (≈ 1.98 µM) | 2 (≈ 1.98 µM) | 4 (≈ 3.96 µM) | 8 (≈ 7.93 µM) |
| C[C@@H]1[C@H](O)[C@@H](C)/C=C/C=C/C=C/C=C/C=C/C=C/C=C/[C@H](O[C@H]2O[C@@H](C)[C@H](O)[C@@H](NCCCN)[C@H]2O)C[C@@H]2O[C@](O)(C[C@@H](O)[C@H](O)CC[C@@H](O)C[C@@H](O)C[C@@H](O)CC(=O)O[C@H]1C)C[C@H](O)[C@H]2C(=O)O | 45 | 4 (≈ 4.08 µM) | 2 (≈ 2.04 µM) | 4 (≈ 4.08 µM) | 4 (≈ 4.08 µM) |
| C[C@@H]1[C@H](O)[C@@H](C)/C=C/C=C/C=C/C=C/C=C/C=C/C=C/[C@H](O[C@H]2O[C@@H](C)[C@H](O)[C@@H](NCc3ccc(N(C)C)cc3)[C@H]2O)C[C@@H]2O[C@](O)(C[C@@H](O)[C@H](O)CC[C@@H](O)C[C@@H](O)C[C@@H](O)CC(=O)O[C@H]1C)C[C@H](O)[C@H]2C(=O)O | – | 2 (≈ 1.89 µM) | 2 (≈ 1.89 µM) | 4 (≈ 3.78 µM) | > 16 |
| C[C@@H]1[C@H](O)[C@@H](C)/C=C/C=C/C=C/C=C/C=C/C=C/C=C/[C@H](O[C@H]2O[C@@H](C)[C@H](O)[C@@H](NCc3ccccc3S(=O)(=O)O)[C@H]2O)C[C@@H]2O[C@](O)(C[C@@H](O)[C@H](O)CC[C@@H](O)C[C@@H](O)C[C@@H](O)CC(=O)O[C@H]1C)C[C@H](O)[C@H]2C(=O)O | – | 4 (≈ 3.66 µM) | 4 (≈ 3.66 µM) | 4 (≈ 3.66 µM) | > 16 |
| C[C@@H]1[C@H](O)[C@@H](C)/C=C/C=C/C=C/C=C/C=C/C=C/C=C/[C@H](O[C@H]2O[C@@H](C)[C@H](O)[C@@H](NC[C@]3(O)OC[C@@H](O)[C@@H](O[C@@H]4O[C@H](CO)[C@H](O)[C@H](O)[C@H]4O)[C@@H]3O)[C@H]2O)C[C@@H]2O[C@](O)(C[C@@H](O)[C@H](O)CC[C@@H](O)C[C@@H](O)C[C@@H](O)CC(=O)O[C@H]1C)C[C@H](O)[C@H]2C(=O)O | 4 | 2 (≈ 1.6 µM) | 2 (≈ 1.6 µM) | 2 (≈ 1.6 µM) | 8 (≈ 6.41 µM) |
| C[C@@H]1[C@H](O)[C@@H](C)/C=C/C=C/C=C/C=C/C=C/C=C/C=C/[C@H](O[C@H]2O[C@@H](C)[C@H](O)[C@@H](N)[C@H]2O)C[C@@H]2O[C@](O)(C[C@@H](O)[C@H](O)CC[C@@H](O)C[C@@H](O)C[C@@H](O)CC(=O)O[C@H]1C)C[C@H](O)[C@H]2C(=O)N(C)CC(O)C(O)C(O)C(O)CO (some centres not stated) | – | 4 (≈ 3.63 µM) | 4 (≈ 3.63 µM) | 4 (≈ 3.63 µM) | > 16 |
| C[C@@H]1[C@H](O)[C@@H](C)/C=C/C=C/C=C/C=C/C=C/C=C/C=C/[C@H](O[C@H]2O[C@@H](C)[C@H](O)[C@@H](NC(=O)C(N)CCCCN)[C@H]2O)C[C@@H]2O[C@](O)(C[C@@H](O)[C@H](O)CC[C@@H](O)C[C@@H](O)C[C@@H](O)CC(=O)O[C@H]1C)C[C@H](O)[C@H]2C(=O)O (some centres not stated) | – | 8 (≈ 7.6 µM) | 8 (≈ 7.6 µM) | 16 (≈ 15.2 µM) | > 16 |
